ChEMBL document CHEMBL3734666, “Lipophilic vancomycin aglycon dimer with high activity against vancomycin-resistant bacteria” (2015)
In brackets after ≈: the same amount, converted by molar mass. Activity calls are given as the source filed them. The rule behind the calls is not given here.

Tests used:
Staphylococcus aureus [1] = assay: Bacteriostatic activity against methicillin-resistant Staphylococcus aureus ATCC 33591 at 2 to 4 uM measured within 6 hrs; assay type: functional, organism-based
Staphylococcus aureus [2] = assay: Bacteriostatic activity against methicillin-resistant Staphylococcus aureus ATCC 33591 at 2 to 4 uM measured after 6 hrs; assay type: functional, organism-based
Staphylococcus aureus [3] = assay: Antibacterial activity against methicillin-resistant Staphylococcus aureus ATCC 33591 infected in human whole blood assessed as bacterial burden at 4 uM after 3 hrs (reference value: 7.0 log10 CFU/ml); assay type: functional
Staphylococcus aureus [4] = assay: Antibacterial activity against methicillin-sensitive Staphylococcus aureus after 24 hrs by broth micro dilution assay; assay type: functional
Method in brief: (§1)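 MIC read against vancomycin-sensitive staphylococci (MSSA, MRSA) and enterococci (VSE), plus vancomycin-resistant staphylococci (VISA) and enterococci (VRE).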

Staphylococcus aureus [5] = assay: Antibacterial activity against methicillin-resistant Staphylococcus aureus ATCC 33591 after 24 hrs by broth micro dilution assay; assay type: functional; conditions: ATCC 33591, 24 h; method in brief: as §1
Enterococcus faecium [6] = assay: Antibacterial activity against vancomycin-sensitive Enterococcus faecium after 24 hrs by broth micro dilution assay; assay type: functional
Staphylococcus aureus [7] = assay: Antibacterial activity against vancomycin-intermediate-resistant Staphylococcus aureus […] after 24 hrs by broth micro dilution assay; assay type: functional; method in brief: as §1
Enterococcus faecium [8] = assay: Antibacterial activity against vancomycin-resistant Enterococcus faecium ATCC 51559 after 24 hrs by broth micro dilution assay; assay type: functional; conditions: ATCC 51559, 24 h; method in brief: as §1
[9] = Binding affinity to N,N'-diacetyl-Lys-D-Ala-D-Ala (unknown origin) by UV-difference spectroscopy
Method in brief: (§2)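 Binding constants (Ka) measured by UV-difference spectroscopy with the model ligands N,N′-diacetyl-Lys-D-Ala-D-Ala (sensitive) and N,N′-diacetyl-Lys-D-Ala-D-Lac (resistant).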

[10] = Binding affinity to N,N'-diacetyl-Lys-D-Ala-D-Lac (unknown origin) by UV-difference spectroscopy; method in brief: as §2
Staphylococcus aureus [11] = assay: Antibacterial activity against methicillin-resistant Staphylococcus aureus ATCC 33591 infected in human whole blood assessed as bacterial burden at 2 uM after 3 hrs (reference value: 7.0 log10 CFU/ml); assay type: functional
Enterococcus faecium [12] = assay: Inhibition of peptidoglycan biosynthesis in vancomycin-resistant Enterococcus faecium ATCC 51559 assessed as accumulation of UDP-MurNAc-pp at 5 uM after 60 mins by mass spectrometric analysis; assay type: functional, organism-based
Staphylococcus aureus [13] = assay: Bactericidal activity against methicillin-resistant Staphylococcus aureus ATCC 33591 assessed as reduction in bacterial burden at 4 uM measured within 3 hrs by time-kill assay; assay type: functional
Method in brief: (§3)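 Time-kill assay on MRSA starting near 8log₁₀ CFU/mL, with compound at 2 and 4 µM. Viable counts were taken over 24 h, including a 3 h point, with a detection limit of <50 CFU/mL.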

Staphylococcus aureus [14] = assay: Bactericidal activity against methicillin-resistant Staphylococcus aureus ATCC 33591 assessed as reduction in bacterial burden at 4 uM measured within 24 hrs by time-kill assay; assay type: functional, organism-based; method in brief: as §3

For `CN[C@@H](CC(C)C)C(=O)N[C@H]1C(=O)N[C@@H](CC(N)=O)C(=O)N[C@H]2C(=O)N[C@H]3C(=O)N[C@H](C(=O)N[C@@H](C(=O)O)c4cc(O)cc(O)c4-c4cc3ccc4O)[C@H](O)c3ccc(c(Cl)c3)Oc3cc2cc(c3O[C@H]2O[C@@H](CO)[C@H](O)[C@@H](O)[C@@H]2O[C@@H]2C[C@@](C)(N)[C@@H](O)[C@@H](C)O2)Oc2ccc(cc2Cl)[C@H]1O`, the Activity (Staphylococcus aureus [1]) was “Active”, the Activity (Staphylococcus aureus [2]) was “inactive” and the Activity (Staphylococcus aureus [3]) was 1 log10CFU/ml. For the same compound, the MIC (Staphylococcus aureus [4]) was 0.6 µM (≈ 0.87 µg/mL), the MIC (Staphylococcus aureus [5]) was 0.7 µM (≈ 1.01 µg/mL) and the MIC (Enterococcus faecium [6]) was 0.6 µM (≈ 0.87 µg/mL). It also gave an MIC (Staphylococcus aureus [7]) of 13 µM (≈ 18.8 µg/mL), an MIC (Enterococcus faecium [8]) of 750 µM (≈ 1090 µg/mL) and a Ka [9] of 1 ×10⁵ /M. It also gave a Ka [10] of 5 ×10² /M.

In the case of `CN[C@H](CC(C)C)C(=O)N[C@@H]1C(=O)N[C@H](CC(N)=O)C(=O)N[C@@H]2C(=O)N[C@@H]3C(=O)N[C@@H](C(=O)N[C@H](C(=O)NCCCCCCCCNC(=O)[C@H]4NC(=O)[C@@H]5NC(=O)[C@@H](NC(=O)[C@H]6NC(=O)[C@@H](CC(N)=O)NC(=O)[C@@H](NC(=O)[C@@H](CC(C)C)NC)[C@@H](O)c7ccc(c(Cl)c7)Oc7cc6cc(c7O)Oc6ccc(cc6Cl)[C@@H]5O)c5ccc(O)c(c5)-c5c(O)cc(O)cc54)c4cc(O)cc(O)c4-c4cc3ccc4O)[C@@H](O)c3ccc(c(Cl)c3)Oc3cc2cc(c3O)Oc2ccc(cc2Cl)[C@@H]1O`, the MIC (Staphylococcus aureus [4]) is reported as 0.8 µM (≈ 1.92 µg/mL), the MIC (Staphylococcus aureus [5]) is reported as 0.6 µM (≈ 1.44 µg/mL) and the MIC (Enterococcus faecium [6]) is reported as 0.6 µM (≈ 1.44 µg/mL). It also gave an MIC (Staphylococcus aureus [7]) of 0.2 µM (≈ 0.479 µg/mL) and an MIC (Enterococcus faecium [8]) of 25.8 µM (≈ 61.8 µg/mL).

`CN[C@H](CC(C)C)C(=O)N[C@@H]1C(=O)N[C@H](CC(N)=O)C(=O)N[C@@H]2C(=O)N[C@@H]3C(=O)N[C@@H](C(=O)N[C@H](C(=O)NCCC[N+](C)(C)CCCCCCCC[N+](C)(C)CCCNC(=O)[C@H]4NC(=O)[C@@H]5NC(=O)[C@@H](NC(=O)[C@H]6NC(=O)[C@@H](CC(N)=O)NC(=O)[C@@H](NC(=O)[C@@H](CC(C)C)NC)[C@@H](O)c7ccc(c(Cl)c7)Oc7cc6cc(c7O)Oc6ccc(cc6Cl)[C@@H]5O)c5ccc(O)c(c5)-c5c(O)cc(O)cc54)c4cc(O)cc(O)c4-c4cc3ccc4O)[C@@H](O)c3ccc(c(Cl)c3)Oc3cc2cc(c3O)Oc2ccc(cc2Cl)[C@@H]1O` gave an MIC (Staphylococcus aureus [4]) of 0.2 µM, an MIC (Staphylococcus aureus [5]) of 0.3 µM and an MIC (Enterococcus faecium [6]) of 0.05 µM. For the same compound, the MIC (Staphylococcus aureus [7]) was 0.1 µM and the MIC (Enterococcus faecium [8]) was 48 µM.

For `CN[C@H](CC(C)C)C(=O)N[C@H]1C(=O)N[C@@H](CC(N)=O)C(=O)N[C@H]2C(=O)N[C@H]3C(=O)N[C@H](C(=O)N[C@H](C(=O)O)c4cc(O)cc(O)c4-c4cc3ccc4O)[C@H](O)c3ccc(c(Cl)c3)Oc3cc2cc(c3O)Oc2ccc(cc2Cl)[C@H]1O` [VANCOMYCIN AGLYCON], the MIC (Staphylococcus aureus [4]) was 1 µM (≈ 1.14 µg/mL), the MIC (Staphylococcus aureus [5]) was 1 µM (≈ 1.14 µg/mL) and the MIC (Enterococcus faecium [6]) was 1.8 µM (≈ 2.06 µg/mL). The MIC (Staphylococcus aureus [7]) was 4 µM (≈ 4.58 µg/mL) and the MIC (Enterococcus faecium [8]) was over 100 µM.

`CCCCCCCCN(CCCNC(=O)[C@H]1NC(=O)[C@@H]2NC(=O)[C@@H](NC(=O)[C@H]3NC(=O)[C@@H](CC(N)=O)NC(=O)[C@@H](NC(=O)[C@@H](CC(C)C)NC)[C@@H](O)c4ccc(c(Cl)c4)Oc4cc3cc(c4O)Oc3ccc(cc3Cl)[C@@H]2O)c2ccc(O)c(c2)-c2c(O)cc(O)cc21)CCCNC(=O)[C@@H]1NC(=O)[C@H]2NC(=O)[C@H](NC(=O)[C@@H]3NC(=O)[C@H](CC(N)=O)NC(=O)[C@H](NC(=O)[C@@H](CC(C)C)NC)[C@H](O)c4ccc(c(Cl)c4)Oc4cc3cc(c4O)Oc3ccc(cc3Cl)[C@H]2O)c2ccc(O)c(c2)-c2c(O)cc(O)cc21` showed an Activity (Staphylococcus aureus [11]) of 4.5 log10CFU/ml, an MIC (Staphylococcus aureus [4]) of 0.6 µM (≈ 1.5 µg/mL) and an MIC (Staphylococcus aureus [5]) of 0.6 µM (≈ 1.5 µg/mL). For the same compound, the MIC (Enterococcus faecium [6]) was 0.5 µM (≈ 1.25 µg/mL), the MIC (Staphylococcus aureus [7]) was 0.6 µM (≈ 1.5 µg/mL) and the MIC (Enterococcus faecium [8]) was 2.5 µM (≈ 6.24 µg/mL). For the same compound, the Ka [9] was 1 ×10⁵ /M, the Ka [10] was 5.7 ×10³ /M and the inhibition (Enterococcus faecium [12]) was “Active”. The Activity (Staphylococcus aureus [13]) was 3 log10CFU/ml and the Activity (Staphylococcus aureus [14]) was “Active”.

For `CN[C@H](CC(C)C)C(=O)N[C@H]1C(=O)N[C@@H](CC(N)=O)C(=O)N[C@H]2C(=O)N[C@H]3C(=O)N[C@H](C(=O)N[C@H](C(=O)NCCCCCCCCNC(=O)C(F)(F)F)c4cc(O)cc(O)c4-c4cc3ccc4O)[C@H](O)c3ccc(c(Cl)c3)Oc3cc2cc(c3O)Oc2ccc(cc2Cl)[C@H]1O`, the MIC (Staphylococcus aureus [4]) was 1 µM (≈ 1.37 µg/mL), the MIC (Staphylococcus aureus [5]) was 2 µM (≈ 2.73 µg/mL) and the MIC (Enterococcus faecium [6]) was 0.6 µM (≈ 0.82 µg/mL). For the same compound, the MIC (Staphylococcus aureus [7]) was 0.6 µM (≈ 0.82 µg/mL) and the MIC (Enterococcus faecium [8]) was 30.5 µM (≈ 41.7 µg/mL).

`CCCCCCCCN(CCCNC(=O)[C@H]1NC(=O)[C@H]2NC(=O)[C@H](NC(=O)[C@@H]3NC(=O)[C@H](CC(N)=O)NC(=O)[C@H](NC(=O)[C@@H](CC(C)C)NC)[C@H](O)c4ccc(c(Cl)c4)Oc4cc3cc(c4O)Oc3ccc(cc3Cl)[C@H]2O)c2ccc(O)c(c2)-c2c(O)cc(O)cc21)CCCNC(=O)C(F)(F)F` showed an MIC (Staphylococcus aureus [4]) of 0.8 µM (≈ 1.17 µg/mL), an MIC (Staphylococcus aureus [5]) of 1 µM (≈ 1.47 µg/mL) and an MIC (Enterococcus faecium [6]) of 0.4 µM (≈ 0.586 µg/mL). The MIC (Staphylococcus aureus [7]) was 0.8 µM (≈ 1.17 µg/mL) and the MIC (Enterococcus faecium [8]) was 6.5 µM (≈ 9.52 µg/mL).

In the case of `CN[C@H](CC(C)C)C(=O)N[C@H]1C(=O)N[C@@H](CC(N)=O)C(=O)N[C@H]2C(=O)N[C@H]3C(=O)N[C@H](C(=O)N[C@H](C(=O)NCCC[N+](C)(C)CCCCCCCC[N+](C)(C)CCCNC(=O)C(F)(F)F)c4cc(O)cc(O)c4-c4cc3ccc4O)[C@H](O)c3ccc(c(Cl)c3)Oc3cc2cc(c3O)Oc2ccc(cc2Cl)[C@H]1O`, the MIC (Staphylococcus aureus [4]) is reported as 1 µM, the MIC (Staphylococcus aureus [5]) is reported as 1 µM and the MIC (Enterococcus faecium [6]) is reported as 0.2 µM. It also gave an MIC (Staphylococcus aureus [7]) of 0.5 µM and an MIC (Enterococcus faecium [8]) of over 100 µM.
